ChEMBL document CHEMBL4342410, “Design and Discovery of N-(3-(2-(2-Hydroxyethoxy)-6-morpholinopyridin-4-yl)-4-methylphenyl)-2-(trifluoromethyl)isonicotinamide, a Selective, Efficacious, and Well-Tolerated RAF Inhibitor Targeting RAS Mutant Cancers: The Path to the Clinic” (J Med Chem, 2020)
In brackets after ≈: the same amount, converted by molar mass. Activity calls are given as the source filed them. No cut-off for these calls is given here.

Experiments:
[1] = biological target: RAF proto-oncogene serine/threonine-protein kinase (Homo sapiens, UniProt P04049, Y340E/Y341E); test: Inhibition of CRAF Y340E/Y341E mutant (unknown origin) using human MEK1 K97R mutant as substrate pretreated for 30 mins followed by substrate addition measured after 40 mins by alphascreen assay
[2] = Intrinsic clearance in human liver microsomes; format: ADME, Microsome; settings: read-out: CLH
[3] = biological target: T1, RAF proto-oncogene serine/threonine-protein kinase (Homo sapiens, UniProt P04049); test: Inhibition of CRAF in human Calu6 cells assessed as reduction MEK phosphorylation measured after 1 hr by sandwich ELISA; format: cell-based
[4] = Solubility of compound in pH 6.8 Cl-free PBS buffer by shake-flask assay; format: physicochemical
In short: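 Shake-flask solubility measured in chloride-free PBS at pH 6.8.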

Calu-6 = test: Antiproliferative activity against human Calu6 cells harboring KRAS Q61K mutant assessed as reduction in cell viability after 72 hrs by CellTiter-Glo assay; format: functional, cell-based; settings: Calu-6, 72 h
[5] = Apparent permeability across apical to basolateral side in human Caco2 cells at pH 7.4 by LC/MS/MS analysis; format: ADME, cell-based; settings: Caco-2, pH 7.4
[6] = Apparent permeability across basolateral to apical side in human Caco2 cells at pH 7.4 by LC/MS/MS analysis; format: ADME, cell-based; settings: Caco-2, pH 7.4
[7] = Drug level in human hepatocytes treated with RAF709 at 10 uM measured after 3 hrs by LC-MS/MS analysis; format: ADME, cell-based, Hepatocyte
[8] = Drug level in dog hepatocytes treated with RAF709 at 10 uM measured after 3 hrs by LC-MS/MS analysis; format: ADME, cell-based, Canis lupus familiaris, Hepatocyte
[9] = Drug level in rat hepatocytes treated with RAF709 at 10 uM measured after 3 hrs by LC-MS/MS analysis; format: ADME, cell-based, Hepatocyte
Cytochrome P450 3A4 = Cytochrome P450 3A4 (Homo sapiens, UniProt P08684); test: Time dependent inhibition of CYP3A4 in human liver microsomes assessed as inactivation rate constant at 10 uM using midazolam as substrate incubated prior to substrate addition and measured after 6 mins in presence of NADPH; format: ADME; settings: 0.1 h
In short: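 Human liver microsomes (0.5 mg/mL) preincubated with test compound at 10 µM and 1 mM NADPH in phosphate buffer at 37 °C for 0, 5, 15 and 30 min. Mixture then diluted 20-fold and incubated with midazolam (20 µM) at 37 °C for 6 min to measure residual CYP3A4 activity. kobs taken as the initial rate of decline of activity versus preincubation time.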

[10] = Stimulation of BRAF-CRAF dimerization in human HCT116 cells measured after 2 hrs by NanoBit luciferase complementation assay; format: cell-based
[11] = biological target: T1, RAF proto-oncogene serine/threonine-protein kinase; test: Inhibition of CRAF in human Calu6 cells assessed as reduction MEK phosphorylation up to 24 uM measured after 1 hr by sandwich ELISA; format: cell-based
[12] = biological target: T1, RAF proto-oncogene serine/threonine-protein kinase; test: Activation of CRAF in human Calu6 cells assessed as induction of MEK phosphorylation at 3 uM measured after 1 hr by sandwich ELISA; format: cell-based
[13] = Stability in human hepatocytes assessed as parent compound remaining at 10 uM measured after 3 hrs by LC-MS/MS analysis; format: ADME, cell-based, Hepatocyte; settings: read-out: Stability
[14] = Stability in rat hepatocytes assessed as parent compound remaining at 10 uM measured after 3 hrs by LC-MS/MS analysis; format: ADME, cell-based, Hepatocyte
[15] = Drug metabolism in rat hepatocytes assessed as amide hydrolysis at 10 uM measured after 3 hrs by LC-MS/MS analysis; format: ADME, cell-based, Hepatocyte
[16] = Stability in dog hepatocytes assessed as parent compound remaining at 10 uM measured after 3 hrs by LC-MS/MS analysis; format: ADME, cell-based, Canis lupus familiaris, Hepatocyte; settings: read-out: Stability
[17] = Drug metabolism in human hepatocytes assessed as amide hydrolysis at 10 uM measured after 3 hrs by LC-MS/MS analysis; format: ADME, cell-based, Hepatocyte

T1 sequence (P04049 whole entry): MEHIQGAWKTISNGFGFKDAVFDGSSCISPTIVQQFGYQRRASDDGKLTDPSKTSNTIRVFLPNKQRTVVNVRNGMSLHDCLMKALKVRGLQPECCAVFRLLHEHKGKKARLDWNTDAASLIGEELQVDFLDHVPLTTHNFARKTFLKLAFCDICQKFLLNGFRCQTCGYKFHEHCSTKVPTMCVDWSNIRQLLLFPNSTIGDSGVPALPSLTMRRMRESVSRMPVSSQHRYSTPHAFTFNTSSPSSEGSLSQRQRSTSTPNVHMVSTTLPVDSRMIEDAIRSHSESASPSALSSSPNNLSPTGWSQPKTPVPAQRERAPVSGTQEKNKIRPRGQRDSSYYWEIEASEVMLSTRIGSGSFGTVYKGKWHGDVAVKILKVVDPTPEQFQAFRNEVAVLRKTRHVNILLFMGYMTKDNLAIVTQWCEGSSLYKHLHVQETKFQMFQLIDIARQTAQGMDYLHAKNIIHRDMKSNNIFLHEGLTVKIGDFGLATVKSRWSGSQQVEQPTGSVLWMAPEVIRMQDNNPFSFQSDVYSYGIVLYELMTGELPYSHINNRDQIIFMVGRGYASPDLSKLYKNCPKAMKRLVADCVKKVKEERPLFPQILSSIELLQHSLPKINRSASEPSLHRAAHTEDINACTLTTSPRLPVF
Sequence of RAF proto-oncogene serine/threonine-protein kinase (Homo sapiens, UniProt P04049, Y340E/Y341E) (P04049 whole entry Y340E/Y341E): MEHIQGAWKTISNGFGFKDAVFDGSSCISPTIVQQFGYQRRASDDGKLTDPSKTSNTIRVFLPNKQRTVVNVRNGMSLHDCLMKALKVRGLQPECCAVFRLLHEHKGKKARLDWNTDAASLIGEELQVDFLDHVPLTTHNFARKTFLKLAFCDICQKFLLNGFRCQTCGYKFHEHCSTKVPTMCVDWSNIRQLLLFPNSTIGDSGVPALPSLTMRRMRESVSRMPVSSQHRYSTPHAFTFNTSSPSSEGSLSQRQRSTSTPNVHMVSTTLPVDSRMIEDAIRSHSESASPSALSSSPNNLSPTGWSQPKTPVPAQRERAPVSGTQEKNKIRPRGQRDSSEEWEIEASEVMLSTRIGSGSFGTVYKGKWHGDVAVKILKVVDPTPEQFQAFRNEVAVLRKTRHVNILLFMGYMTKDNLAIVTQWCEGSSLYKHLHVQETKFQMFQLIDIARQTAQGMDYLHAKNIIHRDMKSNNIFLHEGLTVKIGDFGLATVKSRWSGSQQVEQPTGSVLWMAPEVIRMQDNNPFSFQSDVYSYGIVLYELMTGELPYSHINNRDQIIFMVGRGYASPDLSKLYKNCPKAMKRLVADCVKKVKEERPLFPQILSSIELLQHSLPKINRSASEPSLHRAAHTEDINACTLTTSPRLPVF
Sequence of Cytochrome P450 3A4 (P08684 whole entry): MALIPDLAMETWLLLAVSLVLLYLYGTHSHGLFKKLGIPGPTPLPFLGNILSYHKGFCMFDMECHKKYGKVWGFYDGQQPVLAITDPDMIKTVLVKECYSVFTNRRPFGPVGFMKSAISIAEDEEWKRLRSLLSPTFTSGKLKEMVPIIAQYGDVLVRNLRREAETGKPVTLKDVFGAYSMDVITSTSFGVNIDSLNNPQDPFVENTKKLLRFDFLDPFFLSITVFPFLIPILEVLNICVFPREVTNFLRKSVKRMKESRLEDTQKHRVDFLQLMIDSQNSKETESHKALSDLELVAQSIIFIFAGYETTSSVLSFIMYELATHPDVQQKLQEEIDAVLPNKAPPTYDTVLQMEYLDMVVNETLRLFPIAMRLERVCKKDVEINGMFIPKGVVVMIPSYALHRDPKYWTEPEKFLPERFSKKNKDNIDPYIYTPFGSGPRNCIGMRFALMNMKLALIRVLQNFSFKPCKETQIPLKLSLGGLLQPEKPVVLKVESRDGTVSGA

microsomal CLint [2] [µL/min/mg]	EC50 [3] [nM]	solubility thermodynamic [4] [µM]	EC50 (Calu-6) [nM]	Papp A→B [5] [×10⁻⁶ cm/s]	Papp B→A [6] [×10⁻⁶ cm/s]	Drug uptake [7]	Drug uptake [8]	Drug uptake [9]	SMILES	other results
302	21	43 (≈ 24.6 µg/mL)	1760						CO[C@H]1COCC[C@@H]1Oc1ncc(-c2cc(NC(=O)c3cccc(C(F)(F)F)c3)cnc2C)cc1N1CCOCC1	IC50 [1]: 1.7 nM
48	61	2.1 (≈ 1.05 µg/mL)	160	8	30				Cc1ccc(NC(=O)c2cccc(C(F)(F)F)c2)cc1-c1cc(N2CCOCC2)nc(NCCO)n1	IC50 [1]: 0.2 nM
7.7	8	59.6 (≈ 32.4 µg/mL)	880	4.4	51				Cc1ncc(NC(=O)c2cccc(C(F)(F)F)c2)cc1-c1cc(N2CCOCC2)c(OC2CCOCC2)nn1	
15.5	52	33.9 (≈ 16 µg/mL)	1350	6.3	49				Cc1ccc(NC(=O)c2ccnc(C(C)(C)C#N)c2)cc1-c1cc(N2CCOCC2)c(=O)n(C)n1	
						Active	Active	Active	Cc1ncc(NC(=O)c2cccc(C(F)(F)F)c2)cc1-c1cnc(OC2CCOCC2)c(N(CCO)CCO)c1	
88		104 (≈ 56.5 µg/mL)	400						[2H]C1(Oc2ncc(-c3cc(NC(=O)c4cccc(C(F)(F)F)c4)cnc3C)cc2N2CCOCC2)CCOCC1	
						Active	Active	Active	Cc1ncc(NC(=O)c2cccc(C(F)(F)F)c2)cc1-c1cnc(OC(CCO)CCO)c(N2CCOCC2)c1	
						Active	Active	Active	Cc1ncc(NC(N)=O)cc1-c1cnc(OC2CCOCC2)c(N2CCOCC2)c1	
65.5		25 (≈ 14 µg/mL)	340	16	20				Cc1ncc(NC(=O)c2cccc(C(F)(F)F)c2)cc1-c1cnc(O[C@H]2CCOC[C@H]2F)c(N2CCOCC2)c1	
20.5	8	36.3 (≈ 18.2 µg/mL)	510	5	53				Cc1ccc(NC(=O)c2ccnc(C(F)(F)F)c2)cc1-c1cc(NCCO)nc(N2CCOCC2)c1	IC50 [1]: 0.6 nM; K (Cytochrome P450 3A4): 0.035 min⁻¹
10.4	27	730 (≈ 364 µg/mL)	6220	3	34				Cc1ncc(NC(=O)c2ccnc(C(C)(F)F)c2)cc1-c1cc(NCCO)nc(N2CCOCC2)c1	IC50 [1]: 0.7 nM; K (Cytochrome P450 3A4): 0.035 min⁻¹
									CC(C)(C)c1nc(-c2cccc(NS(=O)(=O)c3c(F)cccc3F)c2F)c(-c2ccnc(N)n2)s1 [DABRAFENIB]	EC50 [10]: Not Active; inhibition [11]: inactive; Activity [12]: Active
						Active	Active	Active	Cc1ncc(N)cc1-c1cnc(OC2CCOCC2)c(N2CCOCC2)c1	
94									Cc1ncc(NC(=O)c2cccc(C(F)(F)F)c2)cc1-c1cnc(OC2CCOCC2)c(N2CCOCC2)c1	remaining at 3 h, 10 µM [13]: 44%; Stability [14]: 36%; Drug metabolism [15]: 20%; remaining at 3 h, 10 µM [16]: 74%; Drug metabolism [17]: < 1%
9.4		55 (≈ 25.2 µg/mL)	3910	0.3	43	Active	Active	Active	Cc1ncc(NC(=O)c2cccc(C(F)(F)F)c2)cc1-c1c[nH]c(=O)c(N2CCOCC2)c1	
43.3		13 (≈ 5.75 µg/mL)	5280		41				Cc1ccc(NC(=O)c2cccc(C(F)(F)F)c2)cc1-c1cc(N2CCOCC2)ncn1	
